Measured values published in ChEMBL document CHEMBL2346534, “Design, synthesis and in vitro anti-proliferative activity of 4,6-quinazolinediamines as potent EGFR-TK inhibitors” (Eur J Med Chem, 2013).

Experiments:
SF-295 = assay: Cytotoxicity against human SF295 cells after 48 hrs by SRB assay; format: functional; conditions: SF-295, 48 h
Outline: (§1)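 NCI 60-panel five-dose screen. Cells in RPMI 1640 with 5% FBS and 2 mM L-glutamine are plated at 5000–40,000 cells/well by doubling time and preincubated 24 h at 37 °C in 5% CO2. Drug in DMSO is tested at 0.01, 0.1, 1, 10 and 100 μM for 48 h. Cells are TCA-fixed, stained with SRB and read at 515 nm. GI50 is the concentration giving 50% reduction in net protein increase relative to time-zero and control plates.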

PC-3 = assay: Cytotoxicity against human PC3 cells after 48 hrs by SRB assay; format: functional; conditions: PC-3, 48 h; outline: as §1
RPMI-8226 = assay: Cytotoxicity against human RPMI8226 cells after 48 hrs by SRB assay; format: functional; conditions: RPMI-8226, 48 h; outline: as §1
[1] = Cytotoxicity against human NCI-ADR-RES cells after 48 hrs by SRB assay; format: functional; outline: as §1
SR = assay: Cytotoxicity against human SR cells after 48 hrs by SRB assay; format: functional; outline: as §1
UACC-257 = assay: Cytotoxicity against human UACC257 cells after 48 hrs by SRB assay; format: functional; conditions: UACC-257, 48 h
Outline: (§2)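 NCI 60 five-dose screen. Cells in RPMI 1640 with 5% FBS and 2 mM L-glutamine, plated at 5000–40,000 cells/well by doubling time, pre-incubated 24 h at 37 °C, 5% CO2. Time-zero plates TCA-fixed at drug addition. Final concentrations 0.01, 0.1, 1, 10 and 100 µM (DMSO stock), 48 h exposure. TCA fixation, 0.4% SRB stain, absorbance 515 nm. GI50 from [(Ti−Tz)/(C−Tz)]×100 = 50.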

TK-10 = assay: Cytotoxicity against human TK10 cells after 48 hrs by SRB assay; format: functional; conditions: TK-10, 48 h; outline: as §2
MDA-MB-468 = assay: Cytotoxicity against human MDA-MB-468 cells after 48 hrs by SRB assay; format: functional; conditions: MDA-MB-468, 48 h; outline: as §1
[2] = target: Epidermal growth factor receptor (Homo sapiens, UniProt P00533); assay: Inhibition of EGFR tyrosine kinase (unknown origin) using poly (Glu,Tyr) as substrate after 30 mins by ADP-GloTM assay
Sequence of Epidermal growth factor receptor (P00533 whole entry): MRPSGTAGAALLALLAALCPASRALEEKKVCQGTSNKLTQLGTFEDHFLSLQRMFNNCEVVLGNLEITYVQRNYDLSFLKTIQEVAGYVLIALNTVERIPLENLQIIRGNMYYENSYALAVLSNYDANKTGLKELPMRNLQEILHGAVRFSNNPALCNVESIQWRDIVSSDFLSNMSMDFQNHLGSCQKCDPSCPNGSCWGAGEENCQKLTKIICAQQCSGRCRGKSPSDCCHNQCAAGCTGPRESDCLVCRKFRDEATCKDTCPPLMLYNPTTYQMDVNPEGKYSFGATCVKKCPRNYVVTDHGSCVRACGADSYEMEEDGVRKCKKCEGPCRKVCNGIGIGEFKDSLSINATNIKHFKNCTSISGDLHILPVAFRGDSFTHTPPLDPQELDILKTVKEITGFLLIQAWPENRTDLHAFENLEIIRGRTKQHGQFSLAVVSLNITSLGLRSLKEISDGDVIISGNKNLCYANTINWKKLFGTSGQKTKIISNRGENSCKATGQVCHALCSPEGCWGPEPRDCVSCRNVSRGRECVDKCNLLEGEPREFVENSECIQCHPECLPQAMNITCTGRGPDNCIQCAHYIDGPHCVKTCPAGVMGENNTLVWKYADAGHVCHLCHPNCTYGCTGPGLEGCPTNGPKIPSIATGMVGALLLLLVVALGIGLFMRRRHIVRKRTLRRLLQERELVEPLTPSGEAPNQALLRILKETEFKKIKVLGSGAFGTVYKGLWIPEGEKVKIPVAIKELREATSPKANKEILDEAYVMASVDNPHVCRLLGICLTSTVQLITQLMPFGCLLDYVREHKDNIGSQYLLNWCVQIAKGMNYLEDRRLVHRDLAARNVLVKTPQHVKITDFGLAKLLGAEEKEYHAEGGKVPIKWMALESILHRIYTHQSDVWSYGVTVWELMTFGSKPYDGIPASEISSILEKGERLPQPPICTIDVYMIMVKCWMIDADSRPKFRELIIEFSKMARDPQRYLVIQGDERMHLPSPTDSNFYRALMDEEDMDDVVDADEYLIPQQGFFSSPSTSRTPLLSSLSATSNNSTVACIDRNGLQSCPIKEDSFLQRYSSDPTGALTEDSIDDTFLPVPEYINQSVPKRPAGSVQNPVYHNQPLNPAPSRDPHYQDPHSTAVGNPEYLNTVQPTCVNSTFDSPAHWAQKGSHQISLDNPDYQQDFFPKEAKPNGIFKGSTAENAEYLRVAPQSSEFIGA

T47D = assay: Cytotoxicity against human T47D cells after 48 hrs by SRB assay; format: functional; outline: as §2
SNB-19 = assay: Cytotoxicity against human SNB19 cells after 48 hrs by SRB assay; format: functional; conditions: SNB-19, 48 h; outline: as §1
ACHN = assay: Cytotoxicity against human ACHN cells after 48 hrs by SRB assay; format: functional
Outline: (§3)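 NCI 60-panel five-dose screen. Cells in RPMI 1640 with 5% FBS and 2 mM L-glutamine, plated at 5000–40,000 cells/well by doubling time, preincubated 24 h at 37 °C/5% CO2. Drug from DMSO stock added at 0.01, 0.1, 1, 10 and 100 µM, then 48 h. TCA fixation, SRB stain, absorbance at 515 nm, time-zero plates included. GI50 = 50% reduction in net protein increase versus control.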

786-0 = assay: Cytotoxicity against human 786-0 cells after 48 hrs by SRB assay; format: functional; conditions: 786-0, 48 h; outline: as §3
NCI-H522 = assay: Cytotoxicity against human NCI-H522 cells after 48 hrs by SRB assay; format: functional; conditions: NCI-H522, 48 h; outline: as §1
RXF 393 = assay: Cytotoxicity against human RXF393 cells after 48 hrs by SRB assay; format: functional; conditions: RXF 393, 48 h; outline: as §1
HOP-62 = assay: Cytotoxicity against human HOP62 cells after 48 hrs by SRB assay; format: functional; conditions: HOP-62, 48 h; outline: as §3
OVCAR-5 = assay: Cytotoxicity against human OVCAR5 cells after 48 hrs by SRB assay; format: functional; conditions: OVCAR-5, 48 h; outline: as §1
CAKI-1 = assay: Cytotoxicity against human Caki1 cells after 48 hrs by SRB assay; format: functional; conditions: CAKI-1, 48 h; outline: as §3
COLO 205 = assay: Cytotoxicity against human COLO205 cells after 48 hrs by SRB assay; format: functional; conditions: COLO 205, 48 h; outline: as §3
A498 = assay: Cytotoxicity against human A498 cells after 48 hrs by SRB assay; format: functional; conditions: A498, 48 h; outline: as §3
MDA-MB-231 = assay: Cytotoxicity against human MDA-MB-231/ATCC cells after 48 hrs by SRB assay; format: functional; conditions: MDA-MB-231, 48 h; outline: as §3
MCF7 = assay: Cytotoxicity against human MCF7 cells after 48 hrs by SRB assay; format: functional; conditions: MCF7, 48 h; outline: as §3
[3] = Cytotoxicity against human EKVX cells after 48 hrs by SRB assay; format: functional; outline: as §3
LOX IMVI = assay: Cytotoxicity against human LOXIMVI cells after 48 hrs by SRB assay; format: functional; outline: as §3
UO-31 = assay: Cytotoxicity against human UO31 cells after 48 hrs by SRB assay; format: functional; conditions: UO-31, 48 h; outline: as §2
HCT-15 = assay: Cytotoxicity against human HCT15 cells after 48 hrs by SRB assay; format: functional; conditions: HCT-15, 48 h; outline: as §3
Hs-578T = assay: Cytotoxicity against human Hs578T cells after 48 hrs by SRB assay; format: functional; outline: as §3
[4] = read-out: LC50 (the source's name)

With `NC(=O)Nc1ccc2ncnc(Nc3ccc(Cl)cc3)c2c1` the GI50 (SF-295) was 14.8 µM, the TGI (SF-295) was 45.5 µM and the CC50 (SF-295; [4]) was over 100 µM. It also gave a GI50 (PC-3) of 16.7 µM, a TGI (PC-3) of 92.5 µM and a CC50 (PC-3; [4]) of over 100 µM. It also gave a GI50 (RPMI-8226) of 20.5 µM, a TGI (RPMI-8226) of 78.9 µM and a CC50 (RPMI-8226; [4]) of over 100 µM. For the same compound, the GI50 [1] was 19.5 µM, the TGI [1] was over 100 µM and the CC50 [1, 4] was over 100 µM. It also gave a GI50 (SR) of 19.1 µM, a TGI (SR) of 75.6 µM and a CC50 (SR; [4]) of over 100 µM. It also gave a GI50 (UACC-257) of 23.5 µM, a TGI (UACC-257) of 75.2 µM and a CC50 (UACC-257; [4]) of over 100 µM. The GI50 (TK-10) was 0.98 µM, the TGI (TK-10) was 16.2 µM and the CC50 (TK-10; [4]) was over 100 µM. For the same compound, the GI50 (MDA-MB-468) was 1.09 µM, the TGI (MDA-MB-468) was 3.95 µM and the CC50 (MDA-MB-468; [4]) was over 100 µM. It also gave an IC50 [2] of 0.061 µM, a GI50 (T47D) of 6.47 µM and a TGI (T47D) of 72.3 µM. It also gave a CC50 (T47D; [4]) of over 100 µM, a GI50 (SNB-19) of 9.02 µM and a TGI (SNB-19) of over 100 µM. For the same compound, the CC50 (SNB-19; [4]) was over 100 µM, the GI50 (ACHN) was 1.47 µM and the TGI (ACHN) was 35.8 µM. For the same compound, the CC50 (ACHN; [4]) was over 100 µM, the GI50 (786-0) was 20.7 µM and the TGI (786-0) was 88.9 µM. The CC50 (786-0; [4]) was over 100 µM, the GI50 (NCI-H522) was 2.4 µM and the TGI (NCI-H522) was 20.9 µM. It also gave a CC50 (NCI-H522; [4]) of over 100 µM, a GI50 (RXF 393) of 15.1 µM and a TGI (RXF 393) of 75.9 µM. It also gave a CC50 (RXF 393; [4]) of over 100 µM, a GI50 (HOP-62) of 21.1 µM and a TGI (HOP-62) of 84.4 µM. The CC50 (HOP-62; [4]) was over 100 µM, the GI50 (OVCAR-5) was 15.2 µM and the TGI (OVCAR-5) was 90.3 µM. For the same compound, the CC50 (OVCAR-5; [4]) was over 100 µM, the GI50 (CAKI-1) was 1.33 µM and the TGI (CAKI-1) was 21.5 µM. It also gave a CC50 (CAKI-1; [4]) of over 100 µM, a GI50 (COLO 205) of 27.5 µM and a TGI (COLO 205) of over 100 µM. It also gave a CC50 (COLO 205; [4]) of over 100 µM, a GI50 (A498) of 0.45 µM and a TGI (A498) of 13 µM. For the same compound, the CC50 (A498; [4]) was 64.8 µM, the GI50 (MDA-MB-231) was 8.92 µM and the TGI (MDA-MB-231) was 37.7 µM. The CC50 (MDA-MB-231; [4]) was over 100 µM, the GI50 (MCF7) was 26.2 µM and the TGI (MCF7) was over 100 µM. The CC50 (MCF7; [4]) was over 100 µM, the GI50 [3] was 0.37 µM and the TGI [3] was 4.46 µM. The CC50 [3, 4] was over 100 µM, the GI50 (LOX IMVI) was 19.3 µM and the TGI (LOX IMVI) was 68.7 µM. The CC50 (LOX IMVI; [4]) was over 100 µM, the GI50 (UO-31) was 4.22 µM and the TGI (UO-31) was 43 µM. It also gave a CC50 (UO-31; [4]) of over 100 µM, a GI50 (HCT-15) of 17.8 µM and a TGI (HCT-15) of over 100 µM. It also gave a CC50 (HCT-15; [4]) of over 100 µM, a GI50 (Hs-578T) of 14.8 µM and a TGI (Hs-578T) of 55.9 µM. It also gave a CC50 (Hs-578T; [4]) of over 100 µM.
